The sample as a whole holds a higher share of hits than the screen did.
CHOP UPR activ = apoptotic UPR (CHOP) activation; activation, % at 10 µM; AID 449763; 330,000 compounds, 0.34% hits; CHO-CHOP luciferase reporter, luminescence; percent of tunicamycin response over DMSO baseline;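 active = at 10 µM dose, activation of 40% or more, normalized to positive control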;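 also: 100% = tunicamycin at 10 µg/mL and 0% = DMSO alone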
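Evaluation: % reporter activation, DMSO baseline versus tunicamycin full activation; System: CHO-CHOP luciferase reporter cell line; Input: 500 cells/well; Incubation: 6 h compound treatment, 37 °C; Measured by: Steady-Glo luciferase luminescence; Dosing: one dose, 10 µM in 0.5% DMSO; Buffer or medium: F12 medium, 10% FBS; Benchmarks: positive tunicamycin 10 µg/mL, negative DMSO alone.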
Lmaj promast = Leishmania major promastigote growth inhibition; Leishmania major promastigotes, resazurin fluorescence viability; inhibition, % at 10 µM; 200,000 compounds, 9% hits; AID 1063; in the data active = inhibition above about 50%;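 also: promastigotes grown with compound for 44 hours at 28 °C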
UPR XBP1 act = adaptive UPR (XBP1) activation; CHO-XBP1 luciferase reporter, IRE1-XBP1 UPR activation, luminescence; percent of tunicamycin response, DMSO as zero; activation, % at 20 µM; 330,000 compounds, 0.33% hits; AID 463104;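 active = versus positive control, 20 µM dose yields 30% or more activation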;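 also: 100% = tunicamycin at 10 µg/mL and 0% = DMSO only wells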
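Material: CHO cell line with stable XBP1 luciferase reporter; buffer or medium: F12 medium containing 10% fetal bovine serum; compound: single point, 20 µM final compound, 1% DMSO; incubation: 6 h treatment, 37 °C; measured by: glow luminescence from Steady-Glo reagent; evaluation: activation, % of tunicamycin; control set: tunicamycin high, DMSO low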
T cruzi inh = blocks replication of Trypanosoma cruzi; AID 1885; T. cruzi beta-gal in NIH3T3, luminescence, 90 h; 300,000 compounds, 1.4% hits; inhibition, % (no concentration beside the values);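 active = mean inhibition across valid replicates above about 55%, limit read from the data; inconclusive = mean below that limit but half or more replicates reach it; inactive = mean below it, under half of replicates reach it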;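 also: signal also drops with host cell toxicity which is not excluded here; 0% = plate median of DMSO wells and 100% = zero luminescence signal; higher percent means less beta-gal luminescence so fewer parasites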
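Incubation – ≥90 h infection period, 3 h prior cell attachment · System – NIH/3T3 fibroblasts plus reporter T. cruzi · Doses – compound pinned at 50 nL/well, DMSO · Read-out basis – percent inhibition of parasite-derived β-gal signal · Signal – luminescent β-galactosidase signal after 60 min lysis · Also added – 5000 T. cruzi trypomastigotes/well · Medium – Low-serum DMEM with 2% FBS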
CHOP inhibitor = inhibitors of CHOP induction in ER stress response; inhibition, % at 10 µM; 220,000 compounds, 3.8% hits; CHO-K1 CHOP-promoter luciferase, tunicamycin-induced, 15-18 h; AID 2732;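 active = compounds that reduced the stress-induced luciferase reporter signal by more than about 70% of percent inhibition, limit read from the data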;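 also: 0% = tunicamycin plus vehicle and 100% = wells without tunicamycin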
Dynein cargo inh = blocks dynein driven cargo transport along microtubules; z-score, hits read low; 220,000 compounds, 0.47% hits; 3617.4 mouse cells, GR-EGFP nuclear translocation imaging; test concentration mostly 20 µM; stimulated with dexamethasone, 1 µM; active compounds read low; AID 1381;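 active = plate z-score of nuclear minus cytoplasmic receptor signal below a set negative limit, without overly bright fluorescence or cell loss, cut at about -3.5 in these data, passing the limit was not always enough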;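 also: z-score of nuclear minus cytoplasmic ring GR-EGFP intensity difference per well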
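medium = tetracycline-free induction medium containing charcoal-stripped FBS | probe or stimulus = dexamethasone, 1.0 µM final | timing = 48 h induction, then 1 h compound, then 30 min agonist, 37 °C | detection = automated 10x imaging of fixed Hoechst-stained cells | read-out basis = nuclear versus cytoplasmic GR-EGFP signal, averaged per well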
Starred values were filed as active, the others as inactive; ? = inconclusive; / = no result given.

SMILES | CHOP UPR activ | Lmaj promast | UPR XBP1 act | T cruzi inh | CHOP inhibitor | Dynein cargo inh
CCc1ccccc1NC(=S)N(CCN1CCCCC1)Cc1ccco1 | 3 | 8 | -2 | -4 | 18 | 0.27
O=C1C(Cl)=C(N2CCN(c3ccccc3[N+](=O)[O-])CC2)C(=O)c2ccccc21 | / | 100* | / | 0 | 31 | -3.5
Cc1ccc(C2(C)NC(=O)N(CC(=O)Nc3ccc(-c4nc5ccc(C)cc5s4)cc3)C2=O)cc1 (stereo not drawn) | 2 | / | -1 | 32 | 73* | -0.47
CC(NC(=O)COc1ccccc1)C(=O)NCc1ccccc1Cl (stereo not drawn) | 0 | / | 0 | / | / | /
O=C(NCC1CCCN(Cc2ccc3nonc3c2)C1)c1cccc(C(F)(F)F)c1 (stereo not drawn) | -2 | 87* | -2 | 58* | 1 | 0.44
CCn1nc(C)c(CN2CCCC(CO)(Cc3cccc(Cl)c3)C2)c1C (stereo not drawn) | 0 | 53* | 1 | 55* | 7 | 0.73
Cn1c(CN2CCCC(C(=O)c3ccc4c(c3)OCO4)C2)nc2ccccc21 (stereo not drawn) | -2 | 35 | -1 | 73* | 18 | 0.29
C=CCCC(=O)Nc1nc(C)c(-c2csc(Nc3cc(OC)ccc3OC)n2)s1 | 0 | 19 | 2 | 7 | 75* | -0.61
CCOC(=O)N1CCN(C(=O)/C(=C\c2ccc(SC)cc2)NC(=O)c2ccccc2)CC1 | 1 | / | -3 | -2 | -15 | 0.16
O=C1C2ON(c3ccccc3)C(c3ccccc3F)C2C(=O)N1c1ccccc1 (stereo not drawn) | -1 | -7 | 2 | -12 | 80* | -0.58
COc1ccc(NC(=S)N(CCCN2CCCCCC2)Cc2cccs2)cc1 | 3 | 97* | 0 | 25 | 1 | -0.27
CCCc1ccc(NC(=O)C2CCN(c3cnccn3)CC2)cc1 | 0 | / | 1 | -2 | / | /
Cc1ccc(NC(=O)c2c(Cl)nc3ccccn23)cc1 | 5 | -4 | 7 | 11 | 3 | -0.51
Cc1nccn1CC(=O)N/N=C/c1cccc(O)c1 | -2 | 61* | -2 | -8 | 14 | 0.13
COc1ccccc1-n1nnnc1SCC(=O)NC1CCCCC1 | 1 | / | 3 | -2 | / | /
Cc1cc(C)cc(OCC(O)CN2CCC(CN3C(=O)c4cccc5cccc(c45)C3=O)CC2)c1 (stereo not drawn) | 0 | / | 0 | 57* | / | /
O=C(CNC(=O)c1cccc(Br)c1)N/N=C/c1cc(Br)cc(Br)c1O | 0 | -10 | 14 | -14 | 91* | 0.34
CN(C(=O)c1ccc(F)cc1)c1ccc(OCC(=O)Nc2ccccc2C(=O)O)cc1 | 2 | / | 4 | / | / | /
O=C(c1cnn2c(C(F)(F)F)cc(-c3ccc4c(c3)OCO4)nc12)N1CCCC1 | -1 | 77* | 2 | 1 | 19 | -0.82
O=C(O)c1cccc(-c2ccc(/C=N/n3cnc4sc5c(c4c3=O)CCCC5)o2)c1 | 1 | / | -2 | 3 | 6 | -0.022
COc1cc2c(cc1NC(=O)Nc1ccc(C)cc1)oc1ccccc12 | 2 | 98* | -1 | 15 | 59 | 1.6
CC(=O)C(/C=N/c1cc(-c2ccc(C)cc2)nn1-c1ccccc1)=C(\C)O | 10 | 64* | 3 | -7 | -8 | -0.41
O=C(Nc1nnc(-c2cccs2)s1)c1cccc(F)c1 | 7 | 0 | 2 | / | 93* | -0.13
NC(=O)c1ccc(NC(=O)COC(=O)CC2CC3CCC2C3)cc1 (stereo not drawn) | 0 | / | -2 | / | / | /
CC1CCCN(CC(=O)Nc2ccc(S(=O)(=O)N3CCCC3)cc2)C1 (stereo not drawn) | 0 | / | -7 | -6 | / | /
SMILES | CHOP UPR activ | Lmaj promast | UPR XBP1 act | T cruzi inh | CHOP inhibitor | Dynein cargo inh
Cc1cc(C(=O)COc2ccccc2Cl)c(C)n1-c1ccc2c(c1)OCO2 | 5 | 3 | 1 | -13 | 19 | 1.1
Cc1ccc(S(=O)(=O)N2CCCCC2)cc1NC(=O)c1ccncc1 | -1 | / | -2 | / | / | /
O=C(NC1CC1)c1sc2cc(F)ccc2c1Cl | 3 | / | 2 | / | / | /
CCOc1cc(C)nc(NCc2ccccc2)n1 | 0 | 65* | 0 | 2 | -26 | -1.9
COc1ccc(-c2nnc(NC(=O)c3ccc(S(=O)(=O)N4CCCc5ccccc54)cc3)o2)cc1 | 12 | 99* | 4 | 63* | 17 | -0.53
CSc1nc2n(n1)C(c1cccc(F)c1)C(C(=O)Nc1ccc(C)cc1C)=C(C)N2 (stereo not drawn) | 0 | -7 | 0 | 0 | 34 | 0.095
CC(=O)Nc1c(NC(=O)CC#N)[nH]c2c(c1=O)c(=O)n(C)c(=O)n2C | 0 | -7 | -2 | -12 | 16 | 0.25
COc1ccccc1-n1c(=O)[nH]c2c(C(N)=O)nc(CC(C)C)nc21 | 1 | 36 | 0 | 7 | -9 | 0.35
O=C(c1cccc(F)c1)N1CCN=C1SCc1cccnc1 | -2 | 3 | -2 | 4 | 86* | 3.2
O=S(=O)(c1ccc2c(c1)C(=NO)c1cc(S(=O)(=O)N3CCCCC3)ccc1-2)N1CCCCC1 | 149* | 42 | 134* | 77* | / | 0.4
CN1CCN(C(=O)CSc2nc(-c3cccs3)cc(-c3cccs3)c2C#N)CC1 | / | 66* | / | 26 | / | 0.069
COc1ccc(CC(=O)N/N=C/c2ccc(C)s2)cc1 | -1 | / | 3 | -2 | / | /
Nc1ccc(-c2nc3ccc([N+](=O)[O-])cc3[nH]2)cc1 | 1 | 83* | 2 | -11 | 6 | 0.32
Cc1ccc(NS(=O)(=O)c2cc(C(=O)Nc3cccc(N(C)S(C)(=O)=O)c3)ccc2C)c(C)c1 | 2 | 69* | -2 | 7 | -3 | 0.15
O=[N+]([O-])c1c(Nc2cccc(O)c2)cc(Cl)c2nonc12 | -12 | / | -13 | 60* | / | /
O=[N+]([O-])c1nn(-c2ccc3c(c2)OCCO3)n(O)c1=Nc1ccc(Cl)cc1 | -5 | 77* | -8 | 55* | 50 | 0.39
COc1ccc(OC)c(NC(=O)c2cccc(S(=O)(=O)N(Cc3ccccc3)c3ccccc3OC)c2)c1 | 0 | 96* | -3 | 35 | 4 | 0.31
N#CCC(=O)N/N=C/c1cc([N+](=O)[O-])ccc1N1CCCC1 | 0 | 16 | 1 | -4 | -2 | 1.8
COc1ccc(/C=C/c2nc3ccccc3n2C)cc1 | -10 | 85* | -6 | 10 | 81* | 0.032
O=C(CNC1CCCCCC1)Nc1ccc(N2CCCC2)cc1 | 1 | 19 | -1 | -8 | -18 | -1.5

Screening results deposited in PubChem BioAssay by several laboratories.
